Experimental data taken from paper PMC11656131 (Angewandte Chemie (International Ed. in English), 2024).
“Also recorded” adds a separate entry of the source.

Biological target: T1, CERT (Homo sapiens, UniProt Q9Y5P4)
T1 sequence (Q9Y5P4 1-598 isoform Q9Y5P4-2): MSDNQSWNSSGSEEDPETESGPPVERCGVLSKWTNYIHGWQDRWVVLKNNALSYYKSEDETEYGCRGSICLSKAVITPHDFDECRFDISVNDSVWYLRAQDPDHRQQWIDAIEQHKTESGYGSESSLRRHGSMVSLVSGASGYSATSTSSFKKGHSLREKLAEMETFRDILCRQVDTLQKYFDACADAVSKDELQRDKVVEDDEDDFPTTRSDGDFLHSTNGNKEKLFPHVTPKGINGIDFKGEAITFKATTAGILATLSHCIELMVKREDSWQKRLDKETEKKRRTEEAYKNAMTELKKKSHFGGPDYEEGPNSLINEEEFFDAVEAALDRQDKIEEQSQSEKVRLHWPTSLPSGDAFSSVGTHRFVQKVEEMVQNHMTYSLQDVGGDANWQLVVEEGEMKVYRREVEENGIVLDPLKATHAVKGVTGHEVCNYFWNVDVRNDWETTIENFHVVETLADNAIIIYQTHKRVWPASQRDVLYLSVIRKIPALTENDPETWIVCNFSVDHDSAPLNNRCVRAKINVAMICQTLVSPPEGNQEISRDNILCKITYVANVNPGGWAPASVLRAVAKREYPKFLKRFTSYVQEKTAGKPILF
Experiment: NanoBRET live-cell CERT assay
Type: cell-based
Details: cells pre-treated with SACLAC
Outline: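 HeLa cells (or CERT-deficient HeLa) were transfected with NLuc fused N-terminally to full-length CERT, split into 96-well plates next day and incubated overnight. Nano-Glo Vivazine live-cell substrate was added, then NR-Cer acceptor (0.2 µM, or titrated) with test compound. mBRET was read relative to untreated (100% BRET). Library screen at 0.2 µM in single determination; dose-response in triplicate, Hill fit.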

Structure (SMILES): CCCCCCCCCCCCCCC[C@@H](O)[C@H](CO)NC(=O)CCl [SACLAC]
- mBRET after pre-treatment with acid ceramidase inhibitor: no effect on BRET efficiency; also recorded: only slightly elevated mBRET values
